Activity calls are given as the source filed them. The calls are words filed in the database; no cut-off is given here.
Legend:
[1] = target: Mitochondrial complex I (NADH dehydrogenase); experiment: Inhibition of mitochondrial ETC complex 1 in human T47D cells assessed as inhibition of 1% O2-induced HIF1 activation incubated for 30 mins prior to 1% O2-challenge measured after 16 hrs by luciferase reporter assay; type: cell-based
Summary of the method: (§1)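 pHRE-luc reporter transfected T47D cells were exposed for 16 h to hypoxia (1% O2) or to chemical hypoxia (10 μM 1,10-phenanthroline) in the presence of compound. The highest concentration tested was 30 μM. Luciferase signal was expressed as % inhibition of the induced control. IC50 and 95% CI came from one representative concentration-response experiment run in triplicate. Cycloheximide at 10 μM served as control.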

MDA-MB-231 = experiment: Antiproliferative activity against human MDA-MB-231 cells at 1 to 10 uM after 48 hrs by SRB assay; type: functional, cell-based
Summary of the method: (§2)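 T47D or MDA-MB-231 breast tumor cells were exposed to 1, 3, 10 and 30 μM for 48 h or 144 h (6 d). For the 6 d exposure, medium was replaced after 3 days with fresh medium containing compound. Stocks were 4 mM in 2-propanol, with final solvent below 0.75%. Viability was measured by sulforhodamine B and expressed as % inhibition of the untreated control: [1−(OD treated/OD control)]×100.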

[2] = target: Mitochondrial complex I (NADH dehydrogenase); experiment: Inhibition of mitochondrial ETC complex 1 in human T47D cells assessed as inhibition of 1,10-phenanthroline-induced HIF1 activation incubated for 30 mins prior to 1,10-phenanthroline-challenge measured after 16 hrs by luciferase reporter assay; type: cell-based; summary of the method: as §1
T47D [3] = experiment: Inhibition of mitochondrial ETC complex 1 in human T47D cells assessed as inhibition of oxygen consumption at 30 uM after 5 to 10 mins by Clarke-type electrode analysis; type: cell-based
Summary of the method: (§3)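 For acute exposure, intact T47D cells received compound at 3, 10 or 30 μM for 5–10 min. Oxygen consumption was then measured with a Clarke-type electrode, with rotenone at 1–100 nM as control. Results are % inhibition of the untreated rate, averaged over two independent experiments with deviation from the average.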

T47D [4] = experiment: Inhibition of mitochondrial ETC complex 1 in human T47D cells assessed as inhibition of oxygen consumption at 10 uM after 2 hrs by Clarke-type electrode analysis; type: cell-based
Summary of the method: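 T47D cells were pretreated with 10 μM compound, or 0.01 μM rotenone, for 2 h. Cells were then detached and washed, and the oxygen consumption rate was measured with a Clarke-type electrode. Results are % inhibition relative to untreated controls.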

T47D [5] = experiment: Inhibition of mitochondrial ETC complex 1 in human T47D cells assessed as inhibition of oxygen consumption at 10 uM after 10 mins by Clarke-type electrode analysis; type: cell-based; summary of the method: as §3
T47D [6] = experiment: Antiproliferative activity against human T47D cells at 1 to 10 uM after 48 hrs by SRB assay; type: functional, cell-based; summary of the method: as §2
[7] = target: T1, Mitochondrial complex I (NADH dehydrogenase) (Homo sapiens) (UniProt P03923+O95299+O00217+P03901+P56556+P03886+O95139+O00483+Q86Y39+P17568+P03891+O75306+P03915+P51970+O43674+P03905+P03897+O14561+O15239+O43181+O43676+O43677+O43678+O43920+O75251+O75380+O75438+O75489+O95167+O95168+O95169+O95178+O95182+O95298+O96000+P19404+P28331+P49821+P56181+Q16718+Q16795+Q8N183+Q9BU61+Q9NRX3+Q9NX14+Q9P032+Q9P0J0+Q9UI09+Q9Y375+Q9Y6M9); experiment: Inhibition of mitochondrial ETC complex 1 in human T47D cells assessed as inhibition of 1,10-phenanthroline-induced HIF1 activation at 30 uM incubated for 30 mins prior to 1,10-phenanthroline-challenge measured after 16 hrs by luciferase reporter assay; type: cell-based; summary of the method: as §1
[8] = target: T1, Mitochondrial complex I (NADH dehydrogenase) (Homo sapiens); experiment: Inhibition of mitochondrial ETC complex 1 in human T47D cells assessed as inhibition of 1% O2-induced HIF1 activation at 30 uM incubated for 30 mins prior to 1% O2-challenge measured after 16 hrs by luciferase reporter assay; type: cell-based; summary of the method: as §1

SMILES: CCCCCC/C=C\CCCCCCCCCC(=O)O[C@H](CC/C(C)=C/COc1ccc2ccc(=O)oc2c1)C(C)(C)O [R-(+)-MARMIN-6'-CIS-VACCENOATE]
- IC50 [1]: > 30 µM
- Activity (MDA-MB-231): Active
- IC50 [2]: > 30 µM
- inhibition (T47D [3]): 20%
- inhibition (T47D [4]): -6%
- inhibition (T47D [5]): 5%
- Activity (T47D [6]): Active
- inhibition [7]: 20%
- inhibition [8]: 20%
